Only some compounds are listed: those with a hit (about 2.8% of all), similar ones and a draw of the others.
NPY-Y2 PAM-ag – human NPY-Y2 potentiation or agonism, primary screen; cells expressing NPY-Y2, potentiator/agonist read-out; activation, % at 3.6 µM; 220,000 compounds, 0.45% hits; AID 1359; in the data active means activation above about 27%;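 further: cells stimulated with NPY near EC25 plus isoproterenol at EC100; 0% = vehicle plus submaximal agonist and 100% = vehicle plus saturating agonist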
Target sequence (P49146 whole entry, looked up): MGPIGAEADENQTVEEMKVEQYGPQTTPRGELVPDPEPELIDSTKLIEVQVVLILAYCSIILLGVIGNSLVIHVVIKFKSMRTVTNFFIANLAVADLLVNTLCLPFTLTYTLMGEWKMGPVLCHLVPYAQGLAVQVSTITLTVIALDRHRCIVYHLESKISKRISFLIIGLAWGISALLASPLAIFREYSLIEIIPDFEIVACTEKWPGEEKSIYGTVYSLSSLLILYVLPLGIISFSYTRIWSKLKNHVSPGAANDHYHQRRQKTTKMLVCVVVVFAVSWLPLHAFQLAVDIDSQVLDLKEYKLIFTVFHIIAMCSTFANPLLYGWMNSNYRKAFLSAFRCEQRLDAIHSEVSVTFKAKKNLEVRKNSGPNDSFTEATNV
NPY1 pot ag – potentiators or agonists of human neuropeptide Y receptor Y1 | P25929 | NPY-Y1 expressing cells, potentiator/agonist activation | activation, % at 3.6 µM | 220,000 compounds, 0.37% hits; in the data active means activation above about 33%, passing the limit was not always enough;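 further: cells stimulated with NPY at EC10 then isoproterenol at EC100; 0% = low agonist plus stimulus and 100% = saturating agonist plus stimulus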
EP2 antag – EP2 receptor (human) inhibition; P43116; C6 glioma cells expressing human EP2, cAMP TR-FRET; cells stimulated with saturating PGE2; AID 1422; inhibition, % at 25 µM; 260,000 compounds, 0.52% hits;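 active means percent inhibition above 40 after rounding to a whole number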;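 further: rat C6 glioma host cells with rolipram phosphodiesterase inhibitor present; the protocol text gives 20 µM as final concentration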
EP2 mod – EP2 receptor (human) modulation | induction, % at 25 µM | 260,000 compounds, 0.83% hits | EP2-expressing cells, cAMP HTRF FRET, PGE2 co-stimulation;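 active means compounds whose cAMP rise, as percent of the full-agonist control response, exceeds 60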;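 further: rat C6 glioma line stably carrying human EP2 under a CMV promoter; the protocol text gives 20 µM as final concentration; 100% = response of wells given 1 µM PGE2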
NPY-Y2 antag – NPY-Y2 (human) receptor antagonism | NPY-Y2 expressing cells, antagonist mode | 140,000 compounds, 0.99% hits | AID 793 | inhibition, % at 2.7 µM; in the data active means inhibition above about 17%;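 further: 0% = vehicle with agonist challenge and 100% = reference antagonist with challenge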
NPY-Y1 antag – NPY-Y1 (human) receptor antagonism; 200,000 compounds, 1% hits; inhibition, % at 3.6 µM; HEK293-CNG Y1 cells, membrane potential fluorescence; NPY at EC95, then isoproterenol;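 active means inhibition above the campaign mean inhibition of all tested compounds plus 3 SD, cut at about 20% in these data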;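 further: 0% = DMSO wells given NPY plus isoproterenol and 100% = isoproterenol alone without NPY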
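Assay system: HEK293 Y1/CNG channel cell line; Doses: single compound dose of 3.6 µM, 0.4% DMSO; Timing: dye 3 h, compound 60 min room temperature, stimulation 45 min; Technique: Membrane-potential fluorescent dye readout; Measure: % inhibition of NPY effect.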
Numbers without * were called inactive; . = no result shown.

SMILES	NPY-Y2 PAM-ag	NPY1 pot ag	EP2 antag	EP2 mod	NPY-Y2 antag	NPY-Y1 antag
CCC(=O)Nc1nn(C)c2nc3c(C)cccc3cc12	-2	1	12	-9	-1	-2
CCCC1CCc2c(sc(NC(=O)c3cccs3)c2C(N)=O)C1 (configuration not stated)	7	-13	16	-26	-1	10
CC(C)(C)c1c2c(c(C(C)(C)C)c3c1OCN(Cc1ccccc1)C3)OCN(Cc1ccccc1)C2	.	.	80*	-32	.	.
O=C(O)CSc1ncnc2c1sc1nc(-c3ccccc3)c3c(c12)CCC3	4	3	7	70*	.	.
C=CC[n+]1c(-c2ccc(OCC)cc2)csc1NNC(=O)Nc1ccccc1	81*	95*	9	-42	1	-14
O=C(COC(=O)c1cc2ccccc2cc1O)NC(=O)NCc1ccco1	-29	-15	11	-24	.	21*
C=CCNc1nc(N)c(C(=O)Nc2cc(C)on2)s1	-3	-4	46*	-4	1	-6
COc1cc2cc(C)c3nnc(SCC(=O)Nc4nccs4)n3c2cc1OC	.	.	3	-29	.	.
COC(=O)C1=CN(Cc2ccc(OC)cc2)C=C(C(=O)OC)C1c1ccsc1	-9	7	6	61*	.	9
CCc1ccccc1NC(=O)CSc1nnc2c3c(C)c(C)sc3ncn12	.	.	11	-31	.	.
CC(=O)COC(=O)c1ccccc1NC(=O)c1ccco1	.	.	9	-4	.	.
CCOC(=O)c1ccc(NC(=O)CSc2nc3cc4c(cc3cc2C#N)OCCO4)cc1	.	.	15	83*	.	.
O=[N+]([O-])c1cc(Cl)ccc1N1CCN(c2cccc(C(F)(F)F)c2)CC1	-6	6	4	41	21*	20*
CCC(OC(=O)c1cc(=O)[nH]c2ccccc12)C(=O)c1ccccc1 (configuration not stated)	.	.	2	-53	.	.
O=c1c(O)c(-c2ccccc2)oc2ccccc12	.	.	112*	-22	.	.
COC(=O)CSc1nc2ccc(NC(=O)c3ccccc3C(=O)N3CCOCC3)cc2s1	95*	109*	15	-12	2	-16
Cc1oc2ccc(O)cc2c1C(=O)NCCCc1ccccn1	.	.	9	-33	.	.
CCc1ccc2[nH]c(=O)c(CN(CCO)S(=O)(=O)c3ccc(OC)cc3)cc2c1	.	.	8	-28	.	.
O=C(Nc1ccc(Cl)cc1)Nc1ccc2c(c1)N1CCN=C1S2	30	35*	11	-27	-7	-18
CC1Cc2ccccc2N1CC(=O)NC(=O)NCc1ccccc1 (configuration not stated)	0	-1	6	25	.	0
O=S(=O)(O)c1cc(N=Nc2cccc3ccccc23)c(O)c2ncccc12	.	.	38	-3	.	.
CCc1nnc2sc(-c3ccc(NC(=O)c4cc(OC)c(OC)c(OC)c4)cc3)nn12	.	.	20	-36	.	.
CCN(Cc1cc2cc(C)ccc2[nH]c1=O)C(=O)c1ccc(F)cc1	.	.	10	-21	.	.
O=C(Nc1cc(C(F)(F)F)ccc1-n1cncn1)c1ccc(Cl)cc1	-2	4	2	43	0	5
c1ccc2c(c1)OC(CCCN1CCCCC1)c1ccccc1S2 (configuration not stated)	-21	-66	9	-20	17*	40*
SMILES	NPY-Y2 PAM-ag	NPY1 pot ag	EP2 antag	EP2 mod	NPY-Y2 antag	NPY-Y1 antag
O=c1[nH]c(N2CCCC2)nc2c1CCN(Cc1ccc(N3CCCC3)c(F)c1)C2	.	.	6	-5	.	.
c1ccc(-c2ccccc2OCCCN2CCCCC2)cc1	-6	13	18	15	18*	28*
Cc1ccccc1NC(=O)CSc1nc(N)c2c3c(sc2n1)CSC(C)(C)C3	-23	-60	4	10	47*	32*
CCC(CC)NCC(O)COc1ccc(Br)cc1 (configuration not stated)	1	-13	3	13	.	3
Nc1n[nH]c(-c2ccc(Cl)cc2)c1Cl	.	.	4	-27	.	.
COc1ccc(N2CC(O)=C(c3nc(-c4ccccc4)cs3)C2=N)cc1	-29	-8	14	-42	.	.
O=C(c1cc(-c2ccco2)[nH]n1)N1CCn2c(nnc2C2CC2)C1	.	.	.	-31	.	.
COCCCNC(=O)c1c(N)n(/N=C/c2cccs2)c2nc3ccccc3nc12	6	-2	15	0	19*	7
C=CCN(CC(=O)NC1CCCCC1)C(=O)c1ccc(C)s1	.	.	8	-4	.	.
O=C(NC1CCCC1)C(c1cccs1)N(CC1CCCO1)C(=O)Cc1cccs1 (configuration not stated)	-14	-14	8	25	18*	26*
COc1cc(CCC(=O)NC(C)Cn2nc3c(C)cc4ccccc4n3c2=O)on1 (configuration not stated)	.	.	8	8	.	.
Cc1ccccc1NC(=O)C(c1ccccc1)C1CCCC1 (configuration not stated)	-8	-19	3	-2	23*	26*
CC(C)(C)n1nnnc1C(c1ccc(F)cc1)N(Cc1ccc(F)cc1)Cc1ccco1 (configuration not stated)	-7	-10	9	10	27*	47*
c1ccc2c(c1)OCC(CNCC1COc3ccccc3O1)O2 (configuration not stated)	.	.	3	-31	.	.
CCC(c1nnnn1C(C)(C)C)N(Cc1ccccc1)Cc1cc2cc(OC)c(OC)cc2[nH]c1=O (configuration not stated)	.	.	17	21	.	.
COc1ccc(/C=C/C(=O)NCCn2c(C)cc3ccccc32)cc1OC	-7	-15	114*	-40	2	-2
COc1c(-c2coc3cc4c(cc3c2=O)CC(O)C(C)(C)O4)ccc2c1C=CC(C)(C)O2 (configuration not stated)	.	.	92*	-53	.	.
COc1ccc(OC)c(C(=O)CSc2nnc(-c3ccccc3N)n2C)c1	.	.	11	-6	.	.
O=C1ON=C(c2ccccc2)/C1=C\c1ccco1	2	15	12	-58	.	.
COC(=O)c1cc2c(ccn2-c2ccc(F)cc2)n1Cc1cccc(OC)c1	17	7	9	-24	6	1
Cc1cc2ccccc2nc1SCC(=O)c1ccccc1	.	.	9	81*	.	.
N=c1c2c(-c3ccccc3)c(-c3ccccc3)n(Cc3ccco3)c2ncn1CCO	-23	-79	16	-10	63*	38*
C=CCSc1nc2ccccc2c(=O)n1CCc1ccccc1	.	.	10	70*	.	.
Cc1sc2nc(C3CC3)nc(SCC(=O)Nc3ccc(N(C)C)cc3)c2c1C	.	.	16	65*	.	.
O=C(CSc1ncnc2sc3c(c12)CCCC3)OCc1ccccc1	.	.	8	62*	.	.
S=C1SCN(C2CCCCCCCCCCC2)CN1C1CCCCCCCCCCC1	.	.	41*	12	.	.

Compound activity deposited in PubChem by several laboratories.
